Assay results as given in ChEMBL document CHEMBL2010680, “Short cyclic peptides derived from the C-terminal sequence of α1-antitrypsin exhibit significant anti-HIV-1 activity” (Bioorg Med Chem Lett, 2012).
pIC50: −log10 of the molar value. Peptide text beside a SMILES is read from it.

Experiments:
[1] = test system: Human immunodeficiency virus 1; assay: Antiviral activity against Human immunodeficiency virus 1 3B infected in human MT2 cells assessed as inhibition of viral replication after 4 days by ELISA; assay type: functional, organism-based; conditions: MT2, 96 h
In short: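 Read-out is HIV-1 gag p24 antigen in culture supernatants, measured by ELISA and collected on the fourth day post-infection.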

[2] = Cytotoxicity against human MT2 cells after 4 days by XTT assay; assay type: cell-based
In short: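 Peptide at graded concentrations was added to an equal volume of MT-2 cells (5 × 10^5/ml) and incubated 4 days at 37 °C. XTT (1 mg/ml) was added, and 4 h later soluble formazan was read at 450 nm with a 650 nm reference. CC50 was calculated from the dose-response.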

[3] = Inhibition of Human immunodeficiency virus 1 3B envelope glycoprotein-mediated cell-cell fusion of infected H9 cells to human MT2 cells measured 2 hrs after wash out by fluorescence analysis; assay type: cell-based; conditions: MT2, 2 h
In short: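 Fluorescence-labeled H9/HIV-1 IIIB cells were washed, then mixed with MT-2 cells at 1:5 for 2 h at 37 °C, without or with peptide at graded concentrations. Fused cells were counted by fluorescence microscopy, percent inhibition of fusion was calculated, and IC50 was derived from the dose-response.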

[4] = test system: Human immunodeficiency virus 1; assay: Antiviral activity against Human immunodeficiency virus type 1 SF162 pseudovirus expressing envelope glycoprotein 160 infected in human U87 cells after 48 hrs by luminometric analysis; assay type: functional, cell-based, U-87MG ATCC; conditions: Human immunodeficiency virus 1, SF162 ISOLATE, U-87 MG
In short: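 U87-CCR5 cells were seeded overnight. Pseudovirus (1 ng p24/well) was preincubated with peptide at the indicated concentration for 30 min at 37 °C, then added to the cells for 48 h. Cells were washed with PBS and lysed, and luciferase activity was measured by luminometer. Each peptide was tested in triplicate; data are mean ± SD.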

Row | pIC50 [1] | pIC50 [3] | pIC50 [4] | Compound | CC50 at 96 h [2]
1 | < 4.00 | < 3.70 |  | CSCC[C@@H]1NC(=O)[C@H](CC(C)C)NC(=O)[C@H](Cc2ccccc2)NC(=O)[C@H](C(C)C)NC(=O)[C@H](CCC(=O)O)NC(=O)[C@@H]2CCCN2C(=O)[C@H](CS)NC1=O (cyclo(CPEVFLM)) | > 200 µM
2 | 4.25 | 3.94 |  | CC(C)C[C@@H]1NC(=O)[C@H](Cc2ccccc2)NC(=O)[C@H](C(C)C)NC(=O)[C@H](Cc2ccccc2)NC(=O)[C@@H]2CCCN2C(=O)[C@H](CS)NC(=O)[C@H](CCC(=O)O)NC1=O (cyclo(CPFVFLE)) | > 200 µM
3 | 5.05 | 4.17 | 5.23 | CSCC[C@@H]1NC(=O)[C@H](CC(C)C)NC(=O)[C@H](Cc2ccccc2)NC(=O)[C@H](C(C)C)NC(=O)[C@H](Cc2ccccc2)NC(=O)[C@@H]2CCCN2C(=O)[C@H](CS)NC1=O (cyclo(CPFVFLM)) | > 200 µM
4 | 4.13 | 4.13 |  | CC(C)C[C@@H]1NC(=O)[C@H](Cc2ccccc2)NC(=O)[C@H](C(C)C)NC(=O)[C@H](Cc2ccccc2)NC(=O)[C@@H]2CCCN2C(=O)[C@H](CS)NC(=O)[C@H](CCCNC(=N)N)NC1=O (cyclo(CPFVFLR)) | > 200 µM
5 | < 4.00 |  |  | H-EFVFLM-OH | 
6 | < 4.00 |  |  | H-FVFLM-OH | 
7 | < 4.00 |  |  | H-KPFVFLM-OH | 
8 | < 4.00 |  |  | H-NKPFVFLM-OH | 
9 | < 4.00 | < 3.70 |  | H-PEVFLM-OH | 
10 | < 4.00 | < 3.70 |  | H-PFVFLE-OH | 
11 | < 4.00 | < 3.70 |  | H-PFVFLM-OH | 
12 | < 4.00 | < 3.70 |  | H-PFVFLR-OH | 
13 | < 4.00 |  |  | H-PFVYLI-OH | 
